Assay results from PubChem BioAssay AID588627 (Johns Hopkins Ion Channel Center, 2011).
The campaign covered roughly 310,000 compounds. About 1,400 (0.45%) were called active.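 Rule for the calls: active = calcium response B-score plate-corrected fluorescence ratio at least 3 library SD, with starting fluorescence B-score inside 5 SD; inactive = the rest.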 What follows is part of a selection rich in actives, with near analogues and random picks from the rest.

Each compound was assayed against Mas-related G-protein coupled receptor member X1 (Homo sapiens) (UniProt Q96LB2) (assay: agonists of human MrgX1 receptor, primary screen, HEK293 cells, Fluo-4 calcium flux (AID 588627;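 for B-score: B-score of the peak-minus-trough calcium fluorescence change over baseline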)). Conditions: Fluo-4 calcium fluorescence, agonist mode, at 10 µM; hits give high values.
Chain of Mas-related G-protein coupled receptor member X1 (Homo sapiens) (Q96LB2 whole entry, looked up): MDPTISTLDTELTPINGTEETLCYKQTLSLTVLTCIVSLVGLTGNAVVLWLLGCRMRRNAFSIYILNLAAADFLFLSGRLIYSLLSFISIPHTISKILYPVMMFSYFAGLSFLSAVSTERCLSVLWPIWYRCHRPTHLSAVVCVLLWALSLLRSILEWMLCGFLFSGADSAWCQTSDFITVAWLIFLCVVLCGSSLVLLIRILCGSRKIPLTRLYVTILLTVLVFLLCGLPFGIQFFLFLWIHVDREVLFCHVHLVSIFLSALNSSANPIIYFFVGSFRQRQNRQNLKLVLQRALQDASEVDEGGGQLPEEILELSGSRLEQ
How it was run: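 Test system: Stable human MrgX1 HEK293 cell line | Schedule: Overnight plating before 1 h dye loading | Read-out basis: Baseline-normalised fluorescence change ratio, B-scored | Detection: Kinetic calcium dye fluorescence, Fluo-4 NW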
In the case of `CC(=O)N1c2ccccc2N(Cc2ccc([N+](=O)[O-])cc2)C(=O)C1(C)C`, the B-score is reported as “inactive”. In the case of `COC(=O)c1cn(CC(=O)NCc2cccs2)c2ccccc12`, the B-score is reported as “inactive”. In the case of `Cc1nnsc1C(=O)N/N=C/c1ccccc1Cl`, the B-score is reported as “inactive”. In the case of `CS(=O)(=O)N(CC(=O)N1CCCCCC1)c1cccc(Cl)c1Cl`, the B-score is reported as “inactive”. In the case of `COc1ccc(-c2nc(CN3CCN(c4ncccn4)CC3)c(C)o2)cc1C`, the B-score is reported as “inactive”. `CCCc1cc(=S)n2c([nH]c3ccccc32)c1C#N` was tested, and the B-score was 29.9 (active). With `O=C(CC1SCCNC1=O)Nc1ccc(Cl)c(Cl)c1` (stereo unspecified) the B-score was “inactive”. For `COc1cc(/C=C2/SC(=S)N(Cc3ccccc3)C2=O)cc(OC)c1O`, the B-score was “inactive”. With `O=C(N/C(=C/c1ccc(Cl)cc1)C(=O)N1CCCCC1)c1ccco1` the B-score was “inactive”. `OCCN(Cc1ccccc1)Cc1ccc(Cl)cc1` was tested, and the B-score was “inactive”. For `COc1cc(/C=C2/C(=O)NN(c3ccc(F)cc3)C2=O)cc([N+](=O)[O-])c1O`, the B-score was “inactive”. `O=C(C[n+]1ccc2c(c1)nnn2-c1ccccc1)c1ccc(Cl)cc1` was tested, and the B-score was “inactive”. In the case of `O=C1CCCc2c1nc(-c1cccc(Cl)c1)n2O`, the B-score is reported as “inactive”. `COC(=O)Cn1cc(/C=C/[N+](=O)[O-])c2ccccc21` was tested, and the B-score was 31.6 (active). `CC(=O)c1ccc(N=C2SCCCN2C(=O)C2CCCCC2)cc1` was tested, and the B-score was “inactive”. For `Cc1cccc(N(C)C(=O)CN2C(=O)COc3ccc(S(=O)(=O)N4CCCCCC4)cc32)c1`, the B-score was 46.3 (active). With `COc1ccc(OCc2cn3c(C)cc(C)nc3n2)cc1` the B-score was “inactive”. With `COc1ccc(Nc2nc(-c3cccnc3)nc3ccccc23)cn1` the B-score was 38.4 (active). For `COc1cc(NC(=O)C2=C(C)OCCS2)c(Cl)cc1C(=O)NCCN1CCN(C)CC1`, the B-score was “inactive”. `Cc1ccc(CSCC(=O)N(C)CC(=O)Nc2cccc(F)c2)cc1` was tested, and the B-score was “inactive”. In the case of `c1ccc(-n2cccc2)c(N2CCCCC2)c1`, the B-score is reported as “inactive”. `O=c1c2cc(Br)ccc2nc(-c2cccc(Cl)c2)n1O` was tested, and the B-score was 67.7 (active). With `Cc1ccc(NC2(C#N)C(=O)Nc3ccccc32)cc1` (stereo unspecified) the B-score was 45 (active). In the case of `COc1ccnc(Oc2ccccc2)n1`, the B-score is reported as “inactive”. In the case of `CCCc1[nH]nc2c1C(c1ccc(OC(=O)c3ccco3)cc1)C(C#N)=C(N)O2` (stereo unspecified), the B-score is reported as “inactive”. For `COc1ccc(N(CC(=O)N2CCCCCC2)S(=O)(=O)c2ccccc2)cc1`, the B-score was “inactive”. `O=C(Cn1ccc2cc(S(=O)(=O)N3CCCC3)ccc21)NCc1ccccc1` was tested, and the B-score was “inactive”. `Cc1c(C)c2c(OCC(=O)N[C@@H](C(=O)O)c3ccccc3)cc3c(c2oc1=O)CCC(C)(C)O3` was tested, and the B-score was 43.9 (active). For `CCCNC(=S)N1CCC(NC(=O)c2ccc(OC)cc2)CC1`, the B-score was “inactive”. `O=C(Cc1csc(Nc2nc(=S)[nH]c3ccccc23)n1)NCCCN1CCN(c2cccc(Cl)c2)CC1` was tested, and the B-score was “inactive”. With `CCC(=O)c1cn(CCOc2ccccc2OC)c2ccccc12` the B-score was “inactive”. With `S=c1[nH]nc(NCCc2ccccc2)s1` the B-score was “inactive”. For `COc1ccccc1/C=C/CN1CCC(CO)(Cc2ccccc2)CC1`, the B-score was “inactive”. `O=C(CN1CCC(O)(c2ccccc2)CC1)Nc1ccc2c(c1)OCCO2` was tested, and the B-score was “inactive”. In the case of `Cc1c(C(=O)Nc2ccccc2)sc2nc3n(c(=O)c12)CCCCC3`, the B-score is reported as “inactive”. In the case of `COCOc1cc(O)c(C(=O)/C=C/c2ccc(OCOC)c(OCOC)c2)c(OCOC)c1`, the B-score is reported as “inactive”. In the case of `O=C(NC(Cc1ccccc1)C(=O)N1CCCC(C(F)(F)F)C1)c1ccccc1` (stereo unspecified), the B-score is reported as “inactive”. In the case of `CC(C)CC(=O)NC(=S)NNC(=O)c1cccc([N+](=O)[O-])c1`, the B-score is reported as 70.6 (active). In the case of `CCCCCOc1ccc(CSC2=NCCN2)cc1[N+](=O)[O-]`, the B-score is reported as “inactive”. `O=C(Nc1ccccc1N1CCOCC1)c1ccc(OCc2cscn2)cc1` was tested, and the B-score was “inactive”. `COc1ccc(NC2CC(=O)N(C)C2=O)cc1` (stereo unspecified) was tested, and the B-score was “inactive”. In the case of `COc1cccc(COC(=O)C2CCN(S(=O)(=O)c3ccc(Cl)cc3)CC2)c1OC`, the B-score is reported as “inactive”. For `O=C(COC(=O)c1cccc(Cl)c1)Nc1ccc2[nH]c(=O)[nH]c2c1`, the B-score was “inactive”. In the case of `O=C(Nc1cccc(Cl)c1)Nc1ccccc1NS(=O)(=O)c1cccs1`, the B-score is reported as “inactive”. With `COC1(C2=NCCN2)COc2ccccc2O1` (stereo unspecified) the B-score was “inactive”. With `CCCCN1C(=O)/C(=C/C=C2/C=Cc3ccccc3N2CC)SC1=S` the B-score was “inactive”. For `CN1CCN(C(=O)c2ccc(NS(=O)(=O)c3ccccc3)cc2)CC1`, the B-score was “inactive”. In the case of `Cc1nn(C)c(C)c1C(C)NC(=O)c1ccc(OC2CCN(Cc3ccccn3)CC2)cc1` (stereo unspecified), the B-score is reported as “inactive”. With `COc1ccc2[nH]cc(CCN3C(=O)c4ccc(C(=O)O)cc4C3=O)c2c1` the B-score was “inactive”. For `CCC(C)(C(=O)NC1CCCC1)N(C(=O)CNC(C)=O)c1ccc(C)cc1` (stereo unspecified), the B-score was “inactive”. For `Cc1ccc(NS(=O)(=O)c2cccs2)cc1S(=O)(=O)N1CCCCCC1`, the B-score was “inactive”. For `Cc1ccc(-n2[nH]c(C)c(/C=N/N3C(=O)c4cccc5cccc(c45)C3=O)c2=O)cc1`, the B-score was 104 (active). In the case of `Cc1nc(C)c(-c2csc(NCCc3ccccc3)n2)s1`, the B-score is reported as 32.5 (active). In the case of `CC(C)OC(=O)CN1C(=O)C(=O)c2ccccc21`, the B-score is reported as “inactive”. For `CC(C)(C)SCCNC(=O)c1cccc([N+](=O)[O-])c1`, the B-score was “inactive”. For `Cc1ccnc(N2CCCC(C(=O)NC3CC3)C2)n1` (stereo unspecified), the B-score was “inactive”. In the case of `C=CCN(C(=O)Nc1ccc2oc(C)nc2c1)c1ccccc1`, the B-score is reported as “inactive”. For `CCNS(=O)(=O)c1ccc(CCC(=O)N2CCN(c3ccc(OC)cc3)CC2)cc1`, the B-score was “inactive”. With `COc1cc(/C=C2/C(=O)NN(c3cccc(Cl)c3)C2=O)cc(Br)c1O` the B-score was 45.3 (active). `CCCc1nc2c(c(=O)c3ccccc3n2C)c(=O)n1C1CCCCCC1` was tested, and the B-score was 63 (active). In the case of `O=C(NC1CCCCC1)c1ccc(-c2ccc(Cl)cc2)o1`, the B-score is reported as “inactive”.
